From ChEMBL document CHEMBL1156197, “Design, synthesis and evaluation of novel 2-thiophen-5-yl-3H-quinazolin-4-one analogues as inhibitors of transcription factors NF-kappaB and AP-1 mediated transcriptional activation: Their possible utilization as anti-inflammatory and anti-cancer agents” (Bioorg Med Chem, 2010)

Target: Transcription factor Jun (Homo sapiens) (UniProt P05412)
Assay: Inhibition of AP-1 expressed in HEK293 cells assessed as PMA-stimulated transcriptional activation at 10 uM treated 24 hrs before PMA challenge measured after 20 to 24 hrs by luciferase reporter gene assay
Assay type: cell-based
Conditions: not given
Summary of the method: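 HEK-293 cells stably carrying a minimal-promoter luciferase construct with tandem AP-1 elements (TGACTAA) were plated at 5 × 10⁴ cells/well and held 24 h at 37 °C in 5% CO₂. Compounds in 0.1% DMSO (10 µM–1 nM) were added to replicate wells for 24 h. Cells were then stimulated with PMA for 20–24 h and read with Bright-Glo luminescence. Mean RLU was normalized to the maximal control; IC50 came from a six-point dose response.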

Chain of Transcription factor Jun (Homo sapiens) (P05412 whole entry): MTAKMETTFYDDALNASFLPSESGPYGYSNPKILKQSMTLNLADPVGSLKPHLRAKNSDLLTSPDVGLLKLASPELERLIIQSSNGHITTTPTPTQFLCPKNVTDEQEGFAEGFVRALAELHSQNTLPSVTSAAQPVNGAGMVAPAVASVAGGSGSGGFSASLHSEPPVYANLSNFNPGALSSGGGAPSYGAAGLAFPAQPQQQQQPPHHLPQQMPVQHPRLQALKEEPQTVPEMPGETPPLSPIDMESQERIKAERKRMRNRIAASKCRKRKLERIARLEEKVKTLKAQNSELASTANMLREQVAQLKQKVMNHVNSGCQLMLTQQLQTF

SMILES	inhibition
Cc1ccccc1-n1c(-c2cc(-c3ccccc3)c(N3CCOCC3)s2)nc2ccccc2c1=O	27%
COc1ccccc1-n1c(-c2cc(-c3ccncc3)c(N3CCOCC3)s2)nc2ccccc2c1=O	33%
COc1ccccc1-n1c(-c2cc(-c3ccccc3)c(N3CCOCC3)s2)nc2ccccc2c1=O	0%
Cc1ccccc1-n1c(-c2cc(-c3ccncc3)c(N3CCOCC3)s2)nc2ccccc2c1=O	0%
CC(=O)Nc1ccc(-c2cc(-c3nc4ccccc4c(=O)n3-c3ccccc3)sc2N2CCOCC2)cc1	26%
CC(=O)c1ccc(-n2c(-c3cc(-c4ccccc4)c(N4CCOCC4)s3)nc3ccccc3c2=O)cc1	25%
CS(=O)(=O)c1ccc(-c2cc(-c3nc4ccccc4c(=O)n3-c3ccccc3)sc2N2CCOCC2)cc1	28%

Other lines, results leading:

inhibition	SMILES
0%	COc1cccc(-n2c(-c3cc(-c4ccc(S(C)(=O)=O)cc4)c(N4CCOCC4)s3)nc3ccccc3c2=O)c1
7%	CC(=O)c1ccc(-n2c(-c3cc(-c4ccc(Cl)cc4)c(N4CCOCC4)s3)nc3ccccc3c2=O)cc1
27%	Cc1ccc(-n2c(-c3cc(-c4ccc(Cl)cc4)c(N4CCOCC4)s3)nc3ccccc3c2=O)cc1
51%	Cc1ccc(-n2c(-c3cc(-c4ccc(S(C)(=O)=O)cc4)c(N4CCOCC4)s3)nc3ccccc3c2=O)cc1
0%	CSc1ccc(-c2cc(-c3nc4ccccc4c(=O)n3-c3ccccc3)sc2N2CCOCC2)cc1
13%	CC(=O)Nc1ccc(-c2cc(-c3nc4ccccc4c(=O)n3-c3cccc(C)c3)sc2N2CCOCC2)cc1
16%	CSc1ccc(-c2cc(-c3nc4ccccc4c(=O)n3-c3ccc(C)cc3)sc2N2CCOCC2)cc1
29%	Cc1ccc(-n2c(-c3cc(-c4ccncc4)c(N4CCOCC4)s3)nc3ccccc3c2=O)cc1
14%	CSc1ccc(-c2cc(-c3nc4ccccc4c(=O)n3-c3cccc(C)c3)sc2N2CCOCC2)cc1
48%	Cc1cccc(-n2c(-c3cc(-c4ccc(S(C)(=O)=O)cc4)c(N4CCOCC4)s3)nc3ccccc3c2=O)c1
10%	Cc1cccc(-n2c(-c3cc(-c4ccc(Cl)cc4)c(N4CCOCC4)s3)nc3ccccc3c2=O)c1

System: Rattus norvegicus
Assay: Antiinflammatory activity against carrageenan-induced paw edema in Sprague-Dawley rat assessed as reduction in paw volume at 50 mg/kg, po dosed 1 hr before carrageenan challenge measured after 3 hrs by plethysmometry
Assay type: functional
Design: scale not given: the % may be the effect or the level left
Conditions: not given

SMILES	Activity
COc1ccccc1-n1c(-c2cc(-c3ccncc3)c(N3CCOCC3)s2)nc2ccccc2c1=O	42%
Cc1ccccc1-n1c(-c2cc(-c3ccncc3)c(N3CCOCC3)s2)nc2ccccc2c1=O	51%

System: not listed separately
Assay: Inhibition of NF-kappaB expressed in HEK293 cells assessed as inhibition of TNF-alpha-stimulated transcriptional activation treated 24 hrs before TNFalpha challenge measured after 20 to 24 hrs by luciferase reporter gene assay
Assay type: cell-based
Conditions: not given
Summary of the method: (§1)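 Compounds in 0.1% DMSO (10 µM–1 nM) were added to replicate wells for 24 h. Cells were then stimulated with TNF-α for 20–24 h and read with Bright-Glo luciferase. Mean RLU was normalized to the maximal control; IC50 came from a six-point dose response.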

IC50	SMILES
12.2 µM	COc1ccccc1-n1c(-c2cc(-c3ccncc3)c(N3CCOCC3)s2)nc2ccccc2c1=O
7.1 µM	Cc1ccccc1-n1c(-c2cc(-c3ccncc3)c(N3CCOCC3)s2)nc2ccccc2c1=O

System: HEK293
Assay: Cytotoxicity against TNF-alpha-stimulated HEK293 cells at 10 uM treated 24 hrs before TNFalpha challenge measured after 20 to 24 hrs
Assay type: cell-based
Conditions: human, hek293, 10 µM

SMILES	Activity
COc1cccc(-n2c(-c3cc(-c4ccc(S(C)(=O)=O)cc4)c(N4CCOCC4)s3)nc3ccccc3c2=O)c1	Non-toxic
Cc1ccccc1-n1c(-c2cc(-c3ccccc3)c(N3CCOCC3)s2)nc2ccccc2c1=O	Non-toxic
COc1ccccc1-n1c(-c2cc(-c3ccncc3)c(N3CCOCC3)s2)nc2ccccc2c1=O	Non-toxic
COc1ccccc1-n1c(-c2cc(-c3ccccc3)c(N3CCOCC3)s2)nc2ccccc2c1=O	Non-toxic
CC(=O)c1ccc(-n2c(-c3cc(-c4ccc(Cl)cc4)c(N4CCOCC4)s3)nc3ccccc3c2=O)cc1	Non-toxic
Cc1ccc(-n2c(-c3cc(-c4ccc(Cl)cc4)c(N4CCOCC4)s3)nc3ccccc3c2=O)cc1	Non-toxic
Cc1ccc(-n2c(-c3cc(-c4ccc(S(C)(=O)=O)cc4)c(N4CCOCC4)s3)nc3ccccc3c2=O)cc1	Non-toxic
Cc1ccccc1-n1c(-c2cc(-c3ccncc3)c(N3CCOCC3)s2)nc2ccccc2c1=O	Non-toxic
CSc1ccc(-c2cc(-c3nc4ccccc4c(=O)n3-c3ccccc3)sc2N2CCOCC2)cc1	Non-toxic
CC(=O)Nc1ccc(-c2cc(-c3nc4ccccc4c(=O)n3-c3cccc(C)c3)sc2N2CCOCC2)cc1	Non-toxic
CC(=O)Nc1ccc(-c2cc(-c3nc4ccccc4c(=O)n3-c3ccccc3)sc2N2CCOCC2)cc1	Non-toxic
CC(=O)c1ccc(-n2c(-c3cc(-c4ccccc4)c(N4CCOCC4)s3)nc3ccccc3c2=O)cc1	Non-toxic
CS(=O)(=O)c1ccc(-c2cc(-c3nc4ccccc4c(=O)n3-c3ccccc3)sc2N2CCOCC2)cc1	Non-toxic
CSc1ccc(-c2cc(-c3nc4ccccc4c(=O)n3-c3ccc(C)cc3)sc2N2CCOCC2)cc1	Non-toxic
Cc1ccc(-n2c(-c3cc(-c4ccncc4)c(N4CCOCC4)s3)nc3ccccc3c2=O)cc1	Non-toxic
CSc1ccc(-c2cc(-c3nc4ccccc4c(=O)n3-c3cccc(C)c3)sc2N2CCOCC2)cc1	Non-toxic
Cc1cccc(-n2c(-c3cc(-c4ccc(S(C)(=O)=O)cc4)c(N4CCOCC4)s3)nc3ccccc3c2=O)c1	Non-toxic
Cc1cccc(-n2c(-c3cc(-c4ccc(Cl)cc4)c(N4CCOCC4)s3)nc3ccccc3c2=O)c1	Non-toxic

System: HEK293
Assay: Inhibition of NF-kappaB expressed in HEK293 cells assessed as inhibition of TNF-alpha-stimulated transcriptional activation at 10 uM treated 24 hrs before TNFalpha challenge measured after 20 to 24 hrs by luciferase reporter gene assay
Assay type: cell-based
Conditions: not given
Summary of the method: as §1

SMILES	inhibition
COc1cccc(-n2c(-c3cc(-c4ccc(S(C)(=O)=O)cc4)c(N4CCOCC4)s3)nc3ccccc3c2=O)c1	20%
Cc1ccccc1-n1c(-c2cc(-c3ccccc3)c(N3CCOCC3)s2)nc2ccccc2c1=O	23%
COc1ccccc1-n1c(-c2cc(-c3ccncc3)c(N3CCOCC3)s2)nc2ccccc2c1=O	55%
COc1ccccc1-n1c(-c2cc(-c3ccccc3)c(N3CCOCC3)s2)nc2ccccc2c1=O	0%
CC(=O)c1ccc(-n2c(-c3cc(-c4ccc(Cl)cc4)c(N4CCOCC4)s3)nc3ccccc3c2=O)cc1	0%
Cc1ccc(-n2c(-c3cc(-c4ccc(Cl)cc4)c(N4CCOCC4)s3)nc3ccccc3c2=O)cc1	15%
Cc1ccc(-n2c(-c3cc(-c4ccc(S(C)(=O)=O)cc4)c(N4CCOCC4)s3)nc3ccccc3c2=O)cc1	55%
Cc1ccccc1-n1c(-c2cc(-c3ccncc3)c(N3CCOCC3)s2)nc2ccccc2c1=O	53%
CSc1ccc(-c2cc(-c3nc4ccccc4c(=O)n3-c3ccccc3)sc2N2CCOCC2)cc1	0%
CC(=O)Nc1ccc(-c2cc(-c3nc4ccccc4c(=O)n3-c3cccc(C)c3)sc2N2CCOCC2)cc1	35%
CC(=O)Nc1ccc(-c2cc(-c3nc4ccccc4c(=O)n3-c3ccccc3)sc2N2CCOCC2)cc1	7%
CC(=O)c1ccc(-n2c(-c3cc(-c4ccccc4)c(N4CCOCC4)s3)nc3ccccc3c2=O)cc1	0%
CS(=O)(=O)c1ccc(-c2cc(-c3nc4ccccc4c(=O)n3-c3ccccc3)sc2N2CCOCC2)cc1	9%
CSc1ccc(-c2cc(-c3nc4ccccc4c(=O)n3-c3ccc(C)cc3)sc2N2CCOCC2)cc1	22%
Cc1ccc(-n2c(-c3cc(-c4ccncc4)c(N4CCOCC4)s3)nc3ccccc3c2=O)cc1	26%
CSc1ccc(-c2cc(-c3nc4ccccc4c(=O)n3-c3cccc(C)c3)sc2N2CCOCC2)cc1	11%
Cc1cccc(-n2c(-c3cc(-c4ccc(S(C)(=O)=O)cc4)c(N4CCOCC4)s3)nc3ccccc3c2=O)c1	20%
Cc1cccc(-n2c(-c3cc(-c4ccc(Cl)cc4)c(N4CCOCC4)s3)nc3ccccc3c2=O)c1	28%
